Published values gathered from unrelated publications.
Compare with care: the assays were run in different laboratories.
Effect on: DPPH scavenging

Structure (SMILES) | assay | conditions | inhibition [%]
CCN(O)N=Nc1ccc(S(=O)(=O)Nc2onc(C)c2C)cc1 | absorbance | 60 µg/mL | 10.9
O=C1O[C@H]([C@@H](O)CO)C(O)=C1O |  | 25 µg/mL | 57.2
O=S(=O)(Nc1nccs1)c1ccc(N=NN(O)c2ccccc2)cc1 | absorbance | 180 µg/mL | 34.2
COc1cc(C=CC(=O)CC(c2ccc(N(C)C)cc2)n2ccnc2)ccc1O (stereo not drawn) |  | 50 µg/mL | 65.2
Cc1ccc(C(C)C)cc1NC(=O)COC(=O)/C=C/c1ccc(O)cc1 |  | 100 µg/mL | 8.51
COc1cc(C=CC(=O)CC(c2ccc([N+](=O)[O-])cc2)n2ccnc2)ccc1O (stereo not drawn) |  | 12.5 µg/mL | 37.1
CCN(O)N=Nc1ccc(S(=O)(=O)Nc2nccs2)cc1 | absorbance | 20 µg/mL | 6.63
Cc1ccc(C(C)C)cc1NC(=O)COC(=O)c1cccc(O)c1 |  | 100 µg/mL | 25.2
O=C1O[C@H]([C@@H](O)CO)C(O)=C1O | absorbance | 40 µM | 41.6
Cc1ccc(C(C)C)cc1NC(=O)COC(=O)c1ccc(O)c(O)c1 |  | 100 µg/mL | 91.8
Oc1ccc(Br)cc1C=NCCN1CCOCC1 | absorbance | 40 µM | 10.1
Cc1cc(NS(=O)(=O)c2ccc(N=NN(O)c3ccccc3)cc2)no1 | absorbance | 240 µg/mL | 33.7
Cc1ccc(C(C)C)cc1NC(=O)COC(=O)c1ccc(O)cc1O |  | 100 µg/mL | 2.4
COc1cc(C=Cc2cc(-c3ccc(N(C)C)cc3)nc(O)n2)ccc1O |  | 25 µg/mL | 46.6
Cc1ccc(N(O)N=Nc2ccc(S(=O)(=O)Nc3cc(C)on3)cc2)cc1 | absorbance | 240 µg/mL | 29.7
COc1cc(C=Cc2cc(-c3ccccc3)nc(O)n2)ccc1O |  | 100 µg/mL | 73.6
Cc1ccc(C(C)C)cc1NC(=O)COC(=O)/C=C/c1ccccc1 |  | 100 µg/mL | 1.39
CCCN(O)N=Nc1ccc(S(=O)(=O)Nc2cc(C)on2)cc1 | absorbance | 180 µg/mL | 22.8
